Assay results: publication PMC10205783 (Immuno-Oncology and Technology, 2023)
In brackets after ≈: the same amount, converted by molar mass.

Key:
[1] = test system: bleomycin-induced pulmonary fibrosis; details: mouse; cited from earlier work
[2] = phase II, IPF patients, cited from earlier work
E0771 tumors = assay: E0771 orthotopic breast cancer model; format: in vivo, C57BL/6 mice
circulating LPA C18:2 [3] = assay: Pharmacodynamics in male CD1 mice: circulating LPA C18:2 after oral dose; format: in vivo
hERG tail current = hERG tail current (Homo sapiens, UniProt Q12809); assay: GLP hERG assay; format: cell-based
Sequence of hERG tail current (Q12809 whole entry): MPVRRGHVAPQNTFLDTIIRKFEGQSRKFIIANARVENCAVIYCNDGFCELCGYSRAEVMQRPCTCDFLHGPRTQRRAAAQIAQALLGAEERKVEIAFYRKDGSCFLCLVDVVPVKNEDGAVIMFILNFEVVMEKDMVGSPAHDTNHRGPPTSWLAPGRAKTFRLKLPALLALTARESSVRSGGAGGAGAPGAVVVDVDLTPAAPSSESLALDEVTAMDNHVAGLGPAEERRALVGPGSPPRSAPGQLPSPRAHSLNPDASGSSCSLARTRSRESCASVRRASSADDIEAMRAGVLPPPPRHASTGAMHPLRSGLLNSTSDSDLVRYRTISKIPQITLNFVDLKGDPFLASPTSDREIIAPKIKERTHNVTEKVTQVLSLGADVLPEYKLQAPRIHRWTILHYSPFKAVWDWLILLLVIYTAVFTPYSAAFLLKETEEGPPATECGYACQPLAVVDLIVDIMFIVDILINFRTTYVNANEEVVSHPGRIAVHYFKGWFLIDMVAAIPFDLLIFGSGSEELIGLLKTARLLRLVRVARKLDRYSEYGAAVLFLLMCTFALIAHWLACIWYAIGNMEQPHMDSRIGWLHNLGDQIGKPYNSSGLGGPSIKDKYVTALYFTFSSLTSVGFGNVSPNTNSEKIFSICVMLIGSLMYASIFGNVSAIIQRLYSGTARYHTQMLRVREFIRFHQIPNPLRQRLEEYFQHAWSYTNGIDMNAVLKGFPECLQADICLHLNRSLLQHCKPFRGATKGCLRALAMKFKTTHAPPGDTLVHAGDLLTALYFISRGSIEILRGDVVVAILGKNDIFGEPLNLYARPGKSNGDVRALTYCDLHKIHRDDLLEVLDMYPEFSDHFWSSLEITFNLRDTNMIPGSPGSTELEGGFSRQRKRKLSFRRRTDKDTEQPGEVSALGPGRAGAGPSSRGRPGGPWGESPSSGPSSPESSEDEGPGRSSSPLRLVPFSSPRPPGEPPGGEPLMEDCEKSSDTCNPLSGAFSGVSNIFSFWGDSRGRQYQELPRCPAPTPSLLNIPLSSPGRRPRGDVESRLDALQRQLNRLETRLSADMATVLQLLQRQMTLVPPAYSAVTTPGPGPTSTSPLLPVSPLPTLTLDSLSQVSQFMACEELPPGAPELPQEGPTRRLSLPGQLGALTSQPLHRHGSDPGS

[4] = First-in-human single ascending oral dose study: safety and pharmacokinetics
In vitro toxicology = details: based on absence of in vitro toxicology findings
[5] = target: 5-hydroxytryptamine 2B (5-HT2B) receptor (Homo sapiens, UniProt P41595); assay: 5-HT2B receptor binding; details: only hit of the panels
Sequence of 5-hydroxytryptamine 2B (5-HT2B) receptor (P41595 whole entry): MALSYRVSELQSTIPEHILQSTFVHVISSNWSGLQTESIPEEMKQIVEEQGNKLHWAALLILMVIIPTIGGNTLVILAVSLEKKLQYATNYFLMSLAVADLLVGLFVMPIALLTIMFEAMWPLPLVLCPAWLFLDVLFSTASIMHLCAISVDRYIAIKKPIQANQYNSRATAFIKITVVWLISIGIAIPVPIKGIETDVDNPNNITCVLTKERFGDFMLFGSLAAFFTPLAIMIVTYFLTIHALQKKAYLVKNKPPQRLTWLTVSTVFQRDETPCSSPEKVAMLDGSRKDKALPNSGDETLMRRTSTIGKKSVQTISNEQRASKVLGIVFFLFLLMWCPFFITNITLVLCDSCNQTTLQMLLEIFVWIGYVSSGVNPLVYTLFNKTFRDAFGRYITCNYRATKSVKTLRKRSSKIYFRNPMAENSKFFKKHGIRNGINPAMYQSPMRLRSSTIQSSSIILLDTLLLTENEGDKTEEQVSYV
circulating LPA C18:2 [6] = assay: First-in-human single ascending oral dose study: LPA C18:2 pharmacodynamics; format: in vivo, healthy male volunteers
[7] = 4-week GLP toxicology study in rats; format: in vivo
4T1 tumors = assay: 4T1 metastasis assay with resection of the primary tumor; format: in vivo, BALB/c mice
Method in brief: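 Female BALB/c mice implanted surgically with 4T1 cells in the mammary fat-pad, n = 12 per group. Primary tumour resected at day 15 and weighed. Test compound 100 mg/kg b.i.d. by oral gavage. Lungs and bone marrow harvested 20 days after resection. Lungs fixed and H&E-stained for metastases. Bone marrow flushed from hind limbs, cultured in complete medium with 6-thioguanine 10 μg/ml, colonies crystal violet-stained.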

[8] = test system: cardiovascular and neurobehavioral functions; assay: GLP safety pharmacology, cardiovascular and neurobehavioral functions in dogs; format: in vivo
[9] = Pharmacokinetics in male CD1 mice: plasma exposure after oral gavage; format: in vivo; details: male CD1 mice, 3, 10 and 30 mg/kg oral gavage
[10] = test system: bleomycin-induced pulmonary fibrosis; assay: Bleomycin-induced pulmonary fibrosis; format: in vivo, C57BL/6 mice
Method in brief: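 Anaesthetised male C57BL/6 mice given intranasal bleomycin (0.6 mg/ml) or saline. Test compound 10 mg/kg or methocel/PBS vehicle by oral gavage twice daily from day 0 for 21 days; body weight monitored. Day 21: terminal plasma; BALF by two ice-cold saline lavages via tracheal cannula, supernatant after centrifugation. LPA species by LC-MS/MS; Mann–Whitney test.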

[11] = 4-week GLP toxicology study in dogs; format: in vivo
[12] = test system: stimulated human primary cells (lung epithelial cells and fibroblasts; lung fibroblasts only; renal epithelial cells with lung fibroblasts); assay: BioMAP Fibrosis phenotypic screening panel; format: cell-based; details: 6 μM, 48 h, TGF-β and TNF-α stimulated co-cultures
Method in brief: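 Three co-culture systems of human primary cells: lung epithelial cells with lung fibroblasts, lung fibroblasts alone, renal epithelial cells with lung fibroblasts. Cells stimulated with TGF-β and TNF-α, then exposed 48 h to test compound at 0.24, 1.2 and 6 μM. Biomarkers quantified by ELISA. Significance envelope: 95% CI bounds of historical vehicle controls.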

[13] = test system: LPA1, LPA2, LPA3, LPA5, S1P1, S1P2, SP3, S1P4 and S1P5; SafetyScreen44 panel; assay: Off-target profiling on lipid receptor panel and SafetyScreen44 panel; format: binding
5-HT2B = 5-HT2B (Homo sapiens, UniProt P41595); assay: 5-HT2B antagonist confirmation; format: biochemical
Sequence of 5-HT2B (P41595 whole entry, species assumed): as the sequence (P41595 whole entry) above

[14] = test system: tumor-infiltrating lymphocyte (TIL) migration; details: LPA chemorepulsion of T cells; cited from earlier work
respiratory functions = assay: GLP safety pharmacology, respiratory functions in rats; format: in vivo
[15] = single oral dose, healthy male volunteers
[16] = 4T1, 20 days after removal of primary tumor

## CCc1nc2c(C)cc(N3CCN(CC(=O)N4CC(O)C4)CC3)cn2c1N(C)c1nc(-c2ccc(F)cc2)c(C#N)s1 [ziritaxestat, 2-[[2-ethyl-6-[4-[2-(3-hydroxyazetidin-1-yl)-2-oxo-ethyl]piperazin-1-yl]-8-methyl-imidazo[1,2-a]pyridin-3-yl]-methyl-amino]-4-(4-fluorophenyl)thiazole-5-carbonitrile]
[1]
  efficacy in bleomycin-induced pulmonary fibrosis model: demonstrated efficacy
[2]; 12 weeks
  plasma LPA C18:2 levels: reducing
  tolerability: well tolerated
[2]; after 12 weeks of treatment
  forced vital capacity: stabilizing

## C[C@H](NC(=O)CCc1nc2cccnc2n1Cc1ccc(OC(F)(F)F)cc1)c1ccc(Cl)cc1 [IOA-289]
E0771 tumors; E0771, 30 mg/kg b.i.d. oral from day 3 to day 40, compared with control group
  tumor growth: reduced the tumor growth
E0771 tumors; E0771, n = 10 per group
  complete tumor eradication: complete tumor eradication in two mice
Circulating LPA C18:2 [3]; Mus musculus, po, 1 h, read-out: ED50, reduction of circulating LPA C18:2
  ED50: ~3 mg/kg
Circulating LPA C18:2 [3]; male CD1 mice, 3, 10 and 30 mg/kg oral gavage
  reduction of circulating LPA C18:2: dose-dependent reduction
hERG tail current
  IC50: 1.03 µM
[4]; male, human, in vivo, po
  Tmax: 1 h
[4]; single ascending oral doses, five cohorts
  maximum plasma concentrations versus dose: increased dose proportionally
[4]; [15]
  adverse events: no adverse events reported
  safety and tolerability: well tolerated
In vitro toxicology
  risk for genotoxicity, phototoxicity and cytotoxicity: low risk
[5]
  binding to 5-HT2B receptor: sub-micromolar binding
Circulating LPA C18:2 [6]; Homo sapiens, po, read-out: IC50 on % LPA C18:2 reduction from baseline
  IC50: 0.015 mg/L (≈ 0.0298 µM)
Circulating LPA C18:2 [6]; maximal inhibition at cohorts 4 and 5 dose levels
  circulating levels of LPA C18:2: dose-related decrease
Circulating LPA C18:2 [6]; single oral dose
  time of peak inhibition of LPA C18:2 after dose: 1 to 2 h
[7]; rat, in vivo, po
  NOAEL at 4 weeks: 300 mg/kg/day
[7]; rats, all findings reversible
  main target organs for toxicity: the liver, the bone marrow and the stomach in both sexes and additionally the kidneys, the testes and thyroids in males
4T1 tumors; [16]
  bone metastases (colony formation assay from bone marrow): marked reduction
  metastatic burden in lungs (histology): marked reduction
4T1 tumors; 4T1, primary tumor resected at day 15
  primary tumor growth: no effect
[8]
  effects on cardiovascular (including QTc changes) and neurobehavioral functions: no relevant effects
[9]
  plasma exposure: dose-proportional increase
[10]; BLM model, day 21
  LPA C18:2 levels in BALF: significantly reduced
  LPA C18:2 levels in plasma: significantly reduced
[10]; compared with vehicle treatment
  severity of the BLM model followed by body weight: alleviated the severity substantially
[11]; dog, in vivo, po
  NOAEL at 4 weeks: 60 mg/kg/day
[11]; dogs
  main target organs for toxicity: the gastrointestinal tract, the liver, the bladder and the parotid gland
[12]
  activity of EGFR: significantly decreased
  activity of MCP-1: significantly decreased
  activity of collagen III (Col-III): significantly decreased
  activity of sIL-6: significantly decreased
  activity of sIL-8: significantly decreased
  activity of sVEGF: significantly decreased
  activity of αSMA: significantly decreased
[13]
  off-target interactions: no to minimal potential off-target interactions
5-HT2B
  IC50: 2.5 µM
[14]
  TIL migration in vitro: can rescue
Respiratory functions
  effects on respiratory functions: no relevant effects
